Activity calls are given as the source filed them. The rule behind the calls is not given here.
What was measured:
[1] = molecular target: T1, Sphingosine kinase 2 (Mus musculus) (UniProt Q9JIA7); assay: Inhibition of mouse SphK2 expressed in baculovirus infected Sf9 insect cells assessed as remaining activity using sphingosine and [gamma-(32)P]-ATP at 10 uM by scintillation proximity counting
T1 sequence (whole entry): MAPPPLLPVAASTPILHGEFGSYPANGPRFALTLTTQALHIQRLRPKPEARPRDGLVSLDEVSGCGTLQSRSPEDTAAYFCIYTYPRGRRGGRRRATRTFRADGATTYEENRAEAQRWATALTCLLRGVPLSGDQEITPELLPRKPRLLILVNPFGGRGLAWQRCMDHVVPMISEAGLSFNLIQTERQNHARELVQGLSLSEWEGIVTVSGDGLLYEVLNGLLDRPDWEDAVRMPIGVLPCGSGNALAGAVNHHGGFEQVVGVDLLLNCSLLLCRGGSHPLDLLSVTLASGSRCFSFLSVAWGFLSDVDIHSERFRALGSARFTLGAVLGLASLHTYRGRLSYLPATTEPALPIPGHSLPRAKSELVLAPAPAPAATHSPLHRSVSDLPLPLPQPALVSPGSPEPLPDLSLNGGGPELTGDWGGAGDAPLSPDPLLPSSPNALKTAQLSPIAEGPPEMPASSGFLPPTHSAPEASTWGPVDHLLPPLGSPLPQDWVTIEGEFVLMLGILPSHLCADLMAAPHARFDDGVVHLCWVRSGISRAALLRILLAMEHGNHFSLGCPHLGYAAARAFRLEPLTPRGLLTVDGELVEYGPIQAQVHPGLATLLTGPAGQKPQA
Procedure, shortened: (§1)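 Enzyme source: supernatant (10,000×g) of homogenized Sf9 cells infected with recombinant virus for 72 h, 2-3 μg protein per reaction. Sphingosine substrate at 10 μM for SphK1 and 5 μM for SphK2. Initial screen used inhibitor at 100 μM, with some compounds at 10 μM. Read-out is percent of remaining kinase activity, averaged over three experiments.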

[2] = molecular target: T2, Sphingosine kinase 1 (Homo sapiens, UniProt Q9NYA1); assay: Inhibition of human SphK1 expressed in baculovirus infected Sf9 insect cells assessed as remaining activity using sphingosine and [gamma-(32)P]-ATP as substrate at 100 uM by scintillation proximity counting; procedure, shortened: as §1
[3] = molecular target: T1, Sphingosine kinase 2 (Mus musculus); assay: Inhibition of mouse SphK2 expressed in baculovirus infected Sf9 insect cells assessed as remaining activity using sphingosine and [gamma-(32)P]-ATP at 100 uM by scintillation proximity counting; procedure, shortened: as §1
[4] = molecular target: T1, Sphingosine kinase 2 (Mus musculus); assay: Inhibition of mouse SphK2 expressed in baculovirus infected Sf9 insect cells using sphingosine and [gamma-(32)P]-ATP at 10 uM by scintillation proximity counting; procedure, shortened: as §1
[5] = molecular target: T2, Sphingosine kinase 1; assay: Inhibition of human SphK1 expressed in baculovirus infected Sf9 insect cells using sphingosine and [gamma-(32)P]-ATP by scintillation proximity assay
Procedure, shortened: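 Ki calculated as Ki = [I]/(K′m/Km – 1), using a sphingosine Km of 10 μM for SphK1 and 5 μM for SphK2. Enzyme came from infected Sf9 cell extract (10,000×g supernatant, 2-3 μg protein).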

[6] = molecular target: T3, Sphingosine kinase 2 (Mus musculus, UniProt Q9JIA7); assay: Inhibition of mouse SphK2 expressed in baculovirus infected Sf9 insect cells using sphingosine and [gamma-(32)P]-ATP by scintillation proximity assay
T3 sequence (Q9JIA7 whole entry): T1 sequence (whole entry)

[7] = molecular target: T4, Sphingosine kinase 2 (Homo sapiens) (UniProt Q9NRA0); assay: Inhibition of SphK2 in human U937 cells assessed as change in S1P level by LC/MS analysis; assay type: cell-based; details: U-937
T4 sequence (whole entry): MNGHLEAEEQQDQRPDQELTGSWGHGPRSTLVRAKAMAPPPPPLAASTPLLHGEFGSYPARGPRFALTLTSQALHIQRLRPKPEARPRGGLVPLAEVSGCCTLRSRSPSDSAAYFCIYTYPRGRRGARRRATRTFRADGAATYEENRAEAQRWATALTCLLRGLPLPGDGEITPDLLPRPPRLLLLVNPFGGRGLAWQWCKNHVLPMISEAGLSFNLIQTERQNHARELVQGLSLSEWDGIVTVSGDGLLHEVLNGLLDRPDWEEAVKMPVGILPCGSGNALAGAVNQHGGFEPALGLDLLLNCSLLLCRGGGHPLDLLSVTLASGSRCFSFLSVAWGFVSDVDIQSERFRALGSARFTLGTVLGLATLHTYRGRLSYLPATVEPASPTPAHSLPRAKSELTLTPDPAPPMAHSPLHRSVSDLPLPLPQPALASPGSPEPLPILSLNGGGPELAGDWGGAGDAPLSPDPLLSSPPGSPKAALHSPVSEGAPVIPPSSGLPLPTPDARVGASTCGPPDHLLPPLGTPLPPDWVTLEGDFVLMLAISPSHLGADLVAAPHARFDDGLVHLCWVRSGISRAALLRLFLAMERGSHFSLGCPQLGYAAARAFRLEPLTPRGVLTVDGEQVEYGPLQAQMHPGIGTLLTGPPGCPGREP
Procedure, shortened: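 U937 cells were treated with inhibitor, and S1P levels were measured by LC/MS.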

[8] = molecular target: T4, Sphingosine kinase 2 (Homo sapiens); assay: Inhibition of SphK2 in human U937 cells using FTY720 as substrate assessed as decrease in phosphorylated FTY720 at 10 uM after 2 hrs by LC/MS analysis; assay type: cell-based; details: U-937
Procedure, shortened: (§2)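 Cultured U937 cells were given FTY720 plus 10 μM inhibitor for 2 h, then pelleted by centrifugation. FTY720 and FTY720-P in the cell pellet were measured by LC/MS (C18 reverse phase, water/methanol/formic acid gradient) and reported as moles per million cells. Values are means ± SD of three independent experiments, with significance by unpaired two-tailed t-test.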

[9] = molecular target: T4, Sphingosine kinase 2 (Homo sapiens); assay: Inhibition of SphK2 in human U937 cells using FTY720 as substrate assessed as accumulation of FTY720 at 10 uM after 2 hrs by LC/MS analysis; assay type: cell-based; details: U-937; procedure, shortened: as §2
[10] = molecular target: T4, Sphingosine kinase 2 (Homo sapiens); assay: Inhibition of SphK2 in human U937 cells assessed as decrease in Akt phosphorylation after 16 hrs by Western blot analysis; assay type: cell-based; details: U-937
Procedure, shortened: (§3)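 U937 cells were incubated with a range of inhibitor concentrations for 16 h, then washed with PBS and Dounce-lysed. Equal protein amounts were run on 10% SDS–PAGE and blotted to nitrocellulose. Blots were blocked in 5% milk/TBS-Tween, probed with antibodies to ERK, p-ERK, Akt, p-Akt and β-actin (1:1000, 1 h), then HRP anti-IgG (1:2000). PD098059 (10 μM) served as ERK-phosphorylation control.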

[11] = molecular target: T4, Sphingosine kinase 2 (Homo sapiens); assay: Inhibition of SphK2 in human U937 cells assessed as decrease in ERK phosphorylation after 16 hrs by Western blot analysis; assay type: cell-based; details: U-937; procedure, shortened: as §3
[12] = Selectivity ratio of Ki/Km for human SphK1 to Ki/Km for mouse SphK2
Procedure, shortened: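 Selectivity calculated as (Ki/Km)SphK1 divided by (Ki/Km)SphK2, with sphingosine Km taken as 10 μM for SphK1 and 5 μM for SphK2.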

T2 sequence (Q9NYA1 whole entry): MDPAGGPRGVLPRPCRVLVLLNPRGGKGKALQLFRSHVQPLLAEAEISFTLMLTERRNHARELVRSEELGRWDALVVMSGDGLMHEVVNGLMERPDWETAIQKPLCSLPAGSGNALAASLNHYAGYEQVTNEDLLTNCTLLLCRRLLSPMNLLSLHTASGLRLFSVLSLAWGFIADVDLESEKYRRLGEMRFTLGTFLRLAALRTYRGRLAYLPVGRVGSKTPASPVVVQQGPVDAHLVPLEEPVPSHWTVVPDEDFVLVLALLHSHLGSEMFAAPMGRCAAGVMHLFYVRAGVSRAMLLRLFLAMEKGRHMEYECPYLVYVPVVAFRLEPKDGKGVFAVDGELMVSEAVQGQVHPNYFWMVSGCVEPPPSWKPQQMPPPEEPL

Activity [2] [%]	Activity [3] [%]	inhibition [4]	Ki [5] [µM]	Ki [6] [µM]	Selectivity ratio [12]	Structure (SMILES)	other results
–	–	–	–	–	–	CCCCCCCCc1ccc(-c2ccc(-n3ccccc3=O)nc2)cc1	Activity [1]: 93.7%
25.1	3.2	Active	–	–	–	CCCCCCCCc1ccc([C@H]2CC[C@@H]([N+](C)(C)CCC)CC2)cc1	–
5.3	7.2	–	47	8	2.94	CCCCCCCCc1ccc([C@H]2CC[C@H]([N+](C)(C)CCC)CC2)cc1	inhibition [7]: inactive; inhibition [8]: Active; inhibition [9]: Active; inhibition [10]: Dose-dependent effect; inhibition [11]: Dose-dependent effect
47	25	–	32	29	0.55	CCCCCCCCc1ccc([C@H]2CC[C@H](N)CC2)cc1	–
21.6	8.5	–	22	38	1.23	CCCCCCCCc1ccc([C@H]2CC[C@H](NCCO)CC2)cc1	–
–	–	–	–	–	–	CCCCCCCCc1ccc(-c2cnc(N)cn2)cc1	Activity [1]: 99%
80.9	32.6	Active	–	–	–	CCCCCCCCc1ccc([C@H]2CC[C@@H]([N+](C)(C)CCO)CC2)cc1	–
101	10.4	Active	–	–	–	CCCCCCCCc1ccc([C@H]2CC[C@@H]([N+](C)(C)C(C)C)CC2)cc1	–
10.2	4	–	60	8	3.75	CCCCCCCCc1ccc([C@H]2CC[C@H]([N+](C)(C)C)CC2)cc1	inhibition [7]: inactive; inhibition [8]: Active; inhibition [9]: Active; inhibition [10]: Dose-dependent effect; inhibition [11]: Dose-dependent effect
65.8	8.3	Active	–	–	–	CCCCCCCCc1ccc([C@H]2CC[C@@H]([N+](C)(C)C)CC2)cc1	–
–	–	–	–	–	–	CCCCCCCCc1ccc(-c2cccc(N3CCNCC3)n2)cc1	Activity [1]: 87.3%
